This note sets out measurements from article PMC7558257 (Acta Pharmaceutica Sinica. B, 2020).

Bounds are passed on as bounds.

The target in data set [1] is Human dihydroorotate dehydrogenase (DHODH) (Homo sapiens, UniProt Q02127). In words: In vitro DHODH enzyme inhibition assay. Type of data set: biochemical. As to conditions: for inhibition at 10 µM: read-out: Inhibition (%) at 10 μmol/L.
In data set [2] the test system is collagen-induced arthritis (CIA) in Wistar rats. In words: Collagen-induced arthritis. As to conditions: for arthritis score (stabilized, lastly): scale 0-4, model group around 2.3; for volumes of paws in CIA rats compared to model rats: orally once a day for 28 days, methotrexate 0.3 mg/kg. Type of data set: in vivo. An outline of the steps:
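Adult male Wistar rats (130–150 g) were immunized with emulsified bovine type II collagen on Days 1 and 7. Dosing was oral, once daily for 28 days, with 0.5% CMC-Na vehicle. Arthritis was scored 0–4 daily, blinded. Body weight was taken every 3 days, plus hind-paw volume and terminal joint histopathology. Data are mean ± SEM.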

Data set [3] can be described thus: In vivo single dose PK study in rats. As to conditions: male, Sprague-Dawley, rat, plasma. Put shortly: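 Male Sprague–Dawley rats (n = 3 per route) received the test compound at 1 mg/kg i.v. or 10 mg/kg p.o. Heparinized blood was sampled at 5, 15 and 30 min and at 1, 2, 4, 8 and 24 h. Levels were quantified by LC/MS/MS, with noncompartmental PK analysis. For i.v., Cmax was taken as C0.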

Another data set has as its system ICR mice. Description: Acute toxicity study in mice. Type of data set: in vivo.

Human dihydroorotate dehydrogenase (DHODH), sequence (Q02127 whole entry): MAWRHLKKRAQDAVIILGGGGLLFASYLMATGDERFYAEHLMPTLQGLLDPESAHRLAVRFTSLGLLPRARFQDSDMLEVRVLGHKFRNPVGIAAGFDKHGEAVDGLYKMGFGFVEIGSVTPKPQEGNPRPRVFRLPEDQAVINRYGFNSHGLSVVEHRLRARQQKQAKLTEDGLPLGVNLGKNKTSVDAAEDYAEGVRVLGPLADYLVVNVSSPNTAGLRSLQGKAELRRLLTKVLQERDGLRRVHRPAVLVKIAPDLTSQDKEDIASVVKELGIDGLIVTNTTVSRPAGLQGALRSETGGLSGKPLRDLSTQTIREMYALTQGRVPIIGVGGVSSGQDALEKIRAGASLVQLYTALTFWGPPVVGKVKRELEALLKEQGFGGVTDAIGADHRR

For `C/C(=C\c1ccc2ccccc2c1)C(=O)Nc1ccncc1C(=O)O` [Compound 50, (E)-4-(2-Methyl-3-(naphthalen-2-yl)acrylamido)nicotinic acid], in data set [1], half-maximal inhibition (IC50) was put at 1.691 ± 0.014 µM and the inhibition at 10 µM was 74.1%.
Turning to `C/C(=C\c1ccc2ccccc2c1)C(=O)Nc1ccccc1C(N)=O` [Compound 51], in data set [1], the IC50 was 5.35 ± 0.172 µM and the inhibition at 10 µM stood at 66.9%.
For the compound `COC(=O)c1ccccc1NC(=O)/C(C)=C/c1ccc2ccccc2c1` [Compound 52, Methyl (E)-2-(2-methyl-3-(naphthalen-2-yl)acrylamido)benzoate], in data set [1], the “DHODH inhibition, result in words” value is “completely inactive”; the IC50 was more than 10 µM; the inhibition at 10 µM is 29.6%.
With `C/C(=C\c1ccc2ccccc2c1F)C(=O)Nc1ccc(F)cc1C(=O)O` [Compound 53], the inhibition at 10 µM in data set [1] came to 98%.
As to `C/C(=C\c1ccc2ccccc2c1Cl)C(=O)Nc1ccc(F)cc1C(=O)O` [Compound 54], the “arthritis score (stabilized, lastly)” value in data set [2] (10 mg/kg orally once a day for 28 days) was “around 1”. Moreover, in data set [2] (30 mg/kg orally once a day for 28 days), the “arthritis score (stabilized, lastly)” value is on record as approximately 0.6. Also, the “histopathological symptoms of arthritis in ankle joints (H&E)” value in data set [2] (54 at 10 and 30 mg/kg, after four weeks of therapy, dose-dependent) is “significantly alleviated”. In data set [2] (54 at 10 and 30 mg/kg), the “volumes of paws in CIA rats compared to model rats” value was “significantly decreased”. Also, in data set [3] (iv, 1 mg/kg), the AUC is 381 µg·h/mL, the peak level (Cmax) was 31.5 µg/mL, the Vd was found to be 0.069 L/kg and the clearance is 2.6 mL/h/kg. In addition, in data set [3] (iv, 1 mg/kg), the half-life is 18.1 h. The bioavailability in data set [3] (oral, 10 mg/kg) stood at 67.1%. In addition, in data set [3] (po, 10 mg/kg), the AUC is 2560 µg·h/mL, the highest level (Cmax) was 77.8 µg/mL, the Tmax was 4.67 h and the half-life was 21.5 h. The behavior and mortality entry in the data set with ICR mice (single intragastric dose 300 and 500 mg/kg, 14 days observation, n = 3) is “No obvious abnormal in behaviors or mortality”. For the same compound, the “morphological examination of liver and kidney” value with ICR mice (single intragastric dose 300 and 500 mg/kg, day 14) was “did not find remarkable injury”. Further, in the data set on ICR mice (single intragastric dose 300 and 500 mg/kg, end of experiment (day 14)), the “body weight change compared to control group” value is on record as “no significant change in body weight”. In the data set on ICR mice (single intragastric dose, mice), the tolerated dose is not below 500 mg/kg. In addition, the inhibition at 10 µM in data set [1] was 98.7%.
For the compound `C/C(=C\c1ccc2ccccc2c1Br)C(=O)Nc1ccc(F)cc1C(=O)O` [Compound 55], the inhibition at 10 µM in data set [1] came out at 98.6%.
With `CN(Cc1cnc2nc(N)nc(N)c2n1)c1ccc(C(=O)N[C@@H](CCC(=O)O)C(=O)O)cc1` [methotrexate, reference compound], the “volumes of paws in CIA rats compared to model rats” value in data set [2] (54 at 10 and 30 mg/kg) is given as “significantly decreased”.

The term IC50 denotes the midpoint of a concentration-inhibition curve. Read a low IC50 as greater potency. The AUC is the area under the concentration-time curve, a measure of exposure. A high value points to high exposure. As usually defined, the Cmax is the highest concentration seen after dosing. For orientation: Vd means the apparent volume that relates the amount in the body to the concentration in plasma or blood. Higher therefore signals extensive tissue distribution. The clearance is the rate of elimination divided by the concentration. High values mean efficient removal, low ones inefficient removal. A word on the half-life: it is the time needed for the level to fall by half in the phase considered. High values mean slow decline, low ones rapid decline. The term bioavailability denotes the share of a dose that reaches the circulation, judged against a reference dose that is usually intravenous. Read a high bioavailability as much systemic uptake. Broadly, the Tmax is the time at which the peak concentration occurs.
